pIC50: −log10 of the molar value. The source made the active and inactive calls. No cut-off for these calls is given here.
Assays:
KB [1] = test: Cytotoxicity against human KB cells after 72 hrs by sulforhodamine B and MTT assay; format: functional, cell-based
How it was run: (§1)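 Log-phase cells were plated overnight and exposed for 72 h to a 5-concentration gradient, in triplicate wells. SRB arm: 10% cold TCA fixation for 1 h at 4 °C, 4 mg/ml SRB in 1% acetic acid for 15 min, dye dissolved in 10 mM Tris-HCl, read at 520 nm. MTT arm: 5 mg/mL MTT for 4 h at 37 °C, SDS-isobutanol-HCl solubilisation for 12–20 h, read at 570 nm. IC50 by Logit method from at least 3 independent tests.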

HCT-116 [2] = test: Cytotoxicity against human HCT116 cells after 72 hrs by sulforhodamine B and MTT assay; format: functional, cell-based; details: HCT-116, 72 h; how it was run: as §1
MCF7 = test: Cytotoxicity against human MCF7 cells after 72 hrs by sulforhodamine B and MTT assay; format: functional, cell-based; details: MCF7, 72 h; how it was run: as §1
[3] = target: DNA topoisomerase 2-alpha (Homo sapiens) (UniProt P11388); test: Inhibition of human topoisomerase 2-mediated decatenation of kinetoplast DNA at 100 uM after 15 mins by agarose gel electrophoresis
DNA topoisomerase 2-alpha (Homo sapiens), sequence (P11388 whole entry): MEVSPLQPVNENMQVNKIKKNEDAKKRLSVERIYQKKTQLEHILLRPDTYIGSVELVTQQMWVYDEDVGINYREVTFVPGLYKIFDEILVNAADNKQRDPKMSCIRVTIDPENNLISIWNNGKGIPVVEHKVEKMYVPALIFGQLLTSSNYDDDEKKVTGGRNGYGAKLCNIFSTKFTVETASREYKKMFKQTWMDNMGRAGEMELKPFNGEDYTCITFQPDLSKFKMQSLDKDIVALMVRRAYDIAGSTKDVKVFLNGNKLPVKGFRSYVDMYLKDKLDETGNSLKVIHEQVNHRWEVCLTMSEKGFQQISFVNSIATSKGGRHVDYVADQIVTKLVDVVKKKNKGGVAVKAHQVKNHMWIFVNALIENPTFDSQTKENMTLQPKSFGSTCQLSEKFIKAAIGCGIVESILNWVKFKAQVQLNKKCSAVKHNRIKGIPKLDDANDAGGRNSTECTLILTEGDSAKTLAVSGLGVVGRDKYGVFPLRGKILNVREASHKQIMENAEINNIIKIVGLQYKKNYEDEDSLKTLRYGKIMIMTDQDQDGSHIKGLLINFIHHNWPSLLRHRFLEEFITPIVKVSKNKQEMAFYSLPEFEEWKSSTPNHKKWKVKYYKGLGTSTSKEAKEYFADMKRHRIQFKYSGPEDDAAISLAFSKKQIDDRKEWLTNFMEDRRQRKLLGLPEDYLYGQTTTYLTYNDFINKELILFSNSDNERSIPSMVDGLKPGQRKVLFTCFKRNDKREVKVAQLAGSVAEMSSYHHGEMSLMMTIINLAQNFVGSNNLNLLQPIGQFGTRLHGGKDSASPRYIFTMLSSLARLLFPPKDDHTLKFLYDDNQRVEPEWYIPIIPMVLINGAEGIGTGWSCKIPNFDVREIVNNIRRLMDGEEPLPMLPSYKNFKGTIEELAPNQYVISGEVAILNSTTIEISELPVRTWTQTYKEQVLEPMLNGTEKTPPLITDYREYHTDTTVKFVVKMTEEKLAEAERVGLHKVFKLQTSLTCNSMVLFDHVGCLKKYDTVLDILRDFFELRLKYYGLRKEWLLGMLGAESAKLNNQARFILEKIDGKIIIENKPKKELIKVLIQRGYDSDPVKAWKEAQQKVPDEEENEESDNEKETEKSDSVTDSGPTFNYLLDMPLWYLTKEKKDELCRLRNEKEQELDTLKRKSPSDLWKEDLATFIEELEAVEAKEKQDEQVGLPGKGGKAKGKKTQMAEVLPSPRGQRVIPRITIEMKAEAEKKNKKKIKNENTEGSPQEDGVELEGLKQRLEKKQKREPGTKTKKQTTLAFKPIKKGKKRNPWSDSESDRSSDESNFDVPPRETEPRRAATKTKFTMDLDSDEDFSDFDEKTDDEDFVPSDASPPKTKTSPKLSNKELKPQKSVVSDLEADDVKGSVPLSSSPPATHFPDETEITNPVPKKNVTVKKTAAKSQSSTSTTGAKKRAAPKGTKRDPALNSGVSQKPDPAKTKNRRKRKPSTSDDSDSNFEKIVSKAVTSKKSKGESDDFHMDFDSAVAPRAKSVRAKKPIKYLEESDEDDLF
How it was run: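 ATP-dependent kDNA decatenation by 1 unit Topo II in 50 mM Tris-HCl pH 7.7, 50 mM KCl, 5 mM MgCl2, 1 mM ATP, 0.5 mM DTT, 0.5 mM EDTA and BSA, run for 15 min at 37 °C. Stopped with 10% SDS, then run on 1% agarose in TAE at 4 V/cm for 1 h and stained with ethidium bromide.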

HL-60 [4] = test: Cell cycle arrest in human HL60 cells assessed as accumulation at G0/G1 phase at 1 uM after 24 hrs using propidium iodide stain by FACS-flow cytometry (reference value: 39%); format: functional
HL-60 [5] = test: Cell cycle arrest in human HL60 cells assessed as accumulation at S phase at 10 uM after 24 hrs using propidium iodide stain by FACS-flow cytometry (reference value: 38.4%); format: functional
HL-60 [6] = test: Cell cycle arrest in human HL60 cells assessed as accumulation at G0/G1 phase at 10 uM after 24 hrs using propidium iodide stain by FACS-flow cytometry (reference value: 39%); format: functional
HL-60 [7] = test: Cell cycle arrest in human HL60 cells assessed as accumulation at G2/M phase at 1 uM after 24 hrs using propidium iodide stain by FACS-flow cytometry (reference value: 22.6%); format: functional
HL-60 [8] = test: Cell cycle arrest in human HL60 cells assessed as accumulation at S phase at 1 uM after 24 hrs using propidium iodide stain by FACS-flow cytometry (reference value: 38.4%); format: functional
HCT-116 [9] = test: Cell cycle arrest in human HCT116 cells assessed as accumulation at G2/M phase at 1 to 10 uM after 24 hrs using propidium iodide stain by FACS-flow cytometry; format: functional, cell-based
HCT-116 [10] = test: Cell cycle arrest in human HCT116 cells assessed as accumulation at G0/G1 phase at 1 to 10 uM after 24 hrs using propidium iodide stain by FACS-flow cytometry; format: functional, cell-based
HL-60 [11] = test: Induction of apoptosis in human HL60 cells assessed as DNA fragmentation at 10 uM after 36 hrs by gel electrophoresis; format: functional, cell-based
How it was run: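 HL-60 cells were seeded and exposed to compound for 36 h. Harvested cells were lysed with an equal volume of 1.2% SDS, and the fragmented DNA was extracted and resolved by gel electrophoresis.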

HL-60 [12] = test: Cell cycle arrest in human HL60 cells assessed as accumulation at G2/M phase at 10 uM after 24 hrs using propidium iodide stain by FACS-flow cytometry (reference value: 22.6%); format: functional
KB [13] = test: Resistance index, ratio of IC50 for vincristine-selected multi drug-resistant human KB cells to IC50 for human KB cells; format: functional
How it was run: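 Resistance factor is the IC50 in the resistant line divided by the IC50 in the parental line. Both IC50s come from 72 h SRB/MTT growth-inhibition assays, derived by the Logit method from at least 3 independent tests.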

KB [14] = test: Cytotoxicity against vincristine-selected multi drug-resistant human KB cells after 72 hrs by sulforhodamine B and MTT assay; format: functional, cell-based
How it was run: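 Log-phase cells were seeded, preincubated (overnight for SRB, 24 h for MTT), then given a five-concentration gradient in triplicate wells for 72 h. For MTT, reagent was added for 4 h at 37 °C, solubilized in SDS-isobutanol-HCl for 12-20 h, and read at 570 nm. IC50 was derived by the Logit method from at least 3 independent tests.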

**Q.** How did the pIC50 (KB [1]) turn out when `COc1cc2c(O[C@@H]3O[C@H](COCc4ccccc4)[C@@H](O)[C@H](O)[C@H]3O)c3c(c(-c4ccc5c(c4)OCO5)c2cc1OC)C(=O)OC3` was run?
**A.** 7.82

**Q.** What about the pIC50 (HCT-116 [2]) of the same compound?
**A.** 7.44

**Q.** What about the pIC50 (MCF7) of the same compound?
**A.** 7.55

**Q.** And the inhibition [3]?
**A.** Active

**Q.** For `COc1cc2c(O[C@@H]3O[C@H](C)[C@H](O)[C@H](O)[C@H]3O)c3c(c(-c4ccc5c(c4)OCO5)c2cc1OC)C(=O)OC3`, which Activity (HL-60 [4]) is on record?
**A.** 38.6%

**Q.** And the Activity (HL-60 [5])?
**A.** 34.6%

**Q.** What about the pIC50 (KB [1]) of the same compound?
**A.** 5.52

**Q.** And the Activity (HL-60 [6])?
**A.** 40.5%

**Q.** And the pIC50 (HCT-116 [2])?
**A.** 5.19

**Q.** What about the Activity (HL-60 [7]) of the same compound?
**A.** 31.5%

**Q.** What about the Activity (HL-60 [8]) of the same compound?
**A.** 30%

**Q.** And the Activity (HCT-116 [9])?
**A.** inactive

**Q.** And the Activity (HCT-116 [10])?
**A.** inactive

**Q.** What about the Activity (HL-60 [11]) of the same compound?
**A.** Active

**Q.** What about the pIC50 (MCF7) of the same compound?
**A.** 5.74

**Q.** And the Activity (HL-60 [12])?
**A.** 24.9%

**Q.** And the inhibition [3]?
**A.** inactive

**Q.** `COc1cc2c(O[C@@H]3O[C@@H]4CO[C@@H](C(C)C)O[C@H]4[C@H](O)[C@H]3O)c3c(c(-c4ccc5c(c4)OCO5)c2cc1OC)C(=O)OC3` was tested. Which pIC50 (KB [1]) did it give?
**A.** 9.22

**Q.** And the pIC50 (HCT-116 [2])?
**A.** 7.80

**Q.** And the pIC50 (MCF7)?
**A.** 9.70

**Q.** And the inhibition [3]?
**A.** Active

**Q.** `COc1cc2c(O[C@@H]3O[C@H](CO)[C@@H](O)[C@H](O)[C@H]3O)c3c(c(-c4ccc5c(c4)OCO5)c2cc1OC)C(=O)OC3` was tested. Which pIC50 (KB [1]) did it give?
**A.** < 5.00

**Q.** And the pIC50 (HCT-116 [2])?
**A.** 5.01

**Q.** What about the pIC50 (MCF7) of the same compound?
**A.** 5.61

**Q.** And the inhibition [3]?
**A.** inactive

**Q.** What does the source list for `COC[C@H]1O[C@@H](Oc2c3c(c(-c4ccc5c(c4)OCO5)c4cc(OC)c(OC)cc24)C(=O)OC3)[C@H](O)[C@@H](O)[C@H]1O`?
**A.** pIC50 (KB [1]): 5.39; pIC50 (HCT-116 [2]): < 5.00; pIC50 (MCF7): < 5.00; inhibition [3]: inactive

**Q.** How did the pIC50 (KB [1]) turn out when `COc1cc2c(O[C@@H]3OC[C@H](O)[C@H](O)[C@H]3O)c3c(c(-c4ccc5c(c4)OCO5)c2cc1OC)C(=O)OC3` [ACUTISSIMALIGNAN A] was run?
**A.** 5.16

**Q.** What about the pIC50 (HCT-116 [2]) of the same compound?
**A.** < 5.00

**Q.** What about the pIC50 (MCF7) of the same compound?
**A.** < 5.00

**Q.** What about the inhibition [3] of the same compound?
**A.** inactive

**Q.** With `COc1cc2c(O[C@H]3O[C@@H](C)[C@@H](OC(C)=O)[C@@H](O)[C@@H]3O)c3c(c(-c4ccc5c(c4)OCO5)c2cc1OC)C(=O)OC3` [4'-O-ACETYLPATENTIFLORIN B] as the compound, how does the pIC50 (KB [1]) read?
**A.** 6.85

**Q.** And the pIC50 (HCT-116 [2])?
**A.** 6.57

**Q.** And the pIC50 (MCF7)?
**A.** 6.96

**Q.** What about the inhibition [3] of the same compound?
**A.** Active

**Q.** Which results are given for `CC[C@]1(O)C[C@H]2CN(CCc3c([nH]c4ccccc34)[C@@](C(=O)OC)(c3cc4c(cc3OC)N(C=O)[C@H]3[C@@](O)(C(=O)OC)[C@H](OC(C)=O)[C@]5(CC)C=CCN6CC[C@]43[C@@H]65)C2)C1` [VINCRISTINE]?
**A.** pIC50 (KB [1]): 8.52; Ratio IC50 (KB [13]): 536.7; pIC50 (KB [14]): 5.79

**Q.** What does the source list for `COc1cc2c(O[C@H]3O[C@@H](C)[C@@H](O)[C@@H](O)[C@@H]3O)c3c(c(-c4ccc5c(c4)OCO5)c2cc1OC)C(=O)OC3` [PATENTIFLORIN B]?
**A.** pIC50 (KB [1]): < 5.00; pIC50 (HCT-116 [2]): < 5.00; Activity (HL-60 [11]): Active; pIC50 (MCF7): 5.85; inhibition [3]: inactive
